MrgX1 agonist – agonists of human MrgX1 receptor, primary screen, HEK293 cells, Fluo-4 calcium flux. Fluo-4 calcium fluorescence, agonist mode; active compounds read high. B-score at 10 µM. 0.44% of 310,000 active. Mas-related G-protein coupled receptor member X1 (Homo sapiens), Q96LB2;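 active = calcium response B-score plate-corrected fluorescence ratio at least 3 library SD, with starting fluorescence B-score inside 5 SD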
Target sequence (Q96LB2 whole entry, looked up): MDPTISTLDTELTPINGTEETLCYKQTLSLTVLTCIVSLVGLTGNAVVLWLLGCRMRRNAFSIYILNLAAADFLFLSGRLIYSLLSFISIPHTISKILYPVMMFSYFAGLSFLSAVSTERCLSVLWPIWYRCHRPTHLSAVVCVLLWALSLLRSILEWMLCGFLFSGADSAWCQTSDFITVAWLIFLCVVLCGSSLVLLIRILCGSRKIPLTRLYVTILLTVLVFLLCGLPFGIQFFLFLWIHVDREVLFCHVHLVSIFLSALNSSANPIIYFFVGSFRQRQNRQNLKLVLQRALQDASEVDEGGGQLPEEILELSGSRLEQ
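Material: MrgX1-expressing HEK293 cells; input: 15,000 cells per well; doses: test compound given as first of three sequential additions; schedule: overnight plating before 1 h dye loading; technique: Fluo-4 NW calcium-flux fluorescence, kinetic read; evaluation: baseline-normalised fluorescence change ratio, B-scored; control set: plate-wise positive and negative controls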
MrgX1 PAM – positive allosteric modulators of MrgX1, primary screen, HEK293 cells, Fluo-4 calcium flux; Mas-related G-protein coupled receptor member X1 (Homo sapiens), Q96LB2; 0.63% of 310,000 active; AID 588675, 2011; FDSS; active compounds read high; B-score at 10 µM;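 active = plate-corrected calcium response at least 3 library SD above typical, normal starting fluorescence, not activating the receptor alone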;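 note: compound read alongside a low EC10 to EC30 dose of BAM8-22 agonist; peak minus trough fluorescence over baseline measured at the second addition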
RGS4 act – RGS4 potentiators or activators, primary screen, cell-based, HEK293 M3R inducible RGS4, calcium flux; carbachol calcium flux Fluo4; active compounds read low; B-score at 10 µM; 0.92% of 310,000 active;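 active = B-score of the integrated calcium signal more than 4 SD below the library mean, with starting fluorescence not abnormally high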;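 note: negative B-score means reduced calcium response which marks RGS4 activation or potentiation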
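test system = M3R-expressing HEK293 line, RGS4 induced by doxycycline | probe or stimulus = carbachol at ECmax as muscarinic agonist stimulus | timing = dye loading 30 min 37 °C, buffer rest 30 min RT | signal = calcium dye Fluo4 fluorescence | evaluation = B score from integrated fluorescence ratio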
RGS4 inh – RGS4 inhibitors, primary screen, cell-based, HEK293 M3R inducible RGS4, calcium flux; B-score at 10 µM; 0.45% of 310,000 active; Fluo-4 calcium flux; active compounds read high; triggered by carbachol at its EC20; Regulator of G-protein signaling 4 (Homo sapiens), P49798;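 active = B-score, a plate-corrected calcium signal, over three deviations above library mean, with baseline fluorescence within five deviations of library mean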;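 note: RGS4 expression induced by doxycycline in cells with stable M3 receptor; B-score is computed from the integrated fluorescence ratio over baseline after carbachol; higher B-score means a larger calcium signal and so more RGS4 inhibition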
Target sequence (P49798 whole entry, looked up): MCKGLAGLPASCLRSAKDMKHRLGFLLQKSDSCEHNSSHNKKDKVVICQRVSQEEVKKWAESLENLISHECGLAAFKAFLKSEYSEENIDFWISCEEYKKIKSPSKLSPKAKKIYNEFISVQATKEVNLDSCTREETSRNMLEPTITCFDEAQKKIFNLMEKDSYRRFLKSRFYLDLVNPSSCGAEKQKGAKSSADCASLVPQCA
MrgX1 antag – antagonists of human MrgX1 receptor, primary screen, HEK293 cells, Fluo-4 calcium flux. Mas-related G-protein coupled receptor member X1 (Homo sapiens), Q96LB2. BAM8-22 antagonism; active compounds read low. B-score at 10 µM. 1.3% of 310,000 active. AID 588676, 2011;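 active = calcium-response B-score plate-corrected more than 3 library SD below zero, starting fluorescence within 5 deviations, no agonist response on first addition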;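 note: peak minus trough fluorescence over baseline after final BAM8-22 challenge near maximal dose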
A number is an active result; . = inactive; / = not tested or not shown. A selection: hits, their analogues and other compounds. The true share with any hit is near 3.5%.

SMILES | MrgX1 agonist | MrgX1 PAM | RGS4 act | RGS4 inh | MrgX1 antag
O=C(CCC1CCCN(Cc2ccncc2)C1)NCc1ccc(F)c(F)c1 (stereo not given) | . | . | . | . | .
O=C(NC(NC(=S)Nc1ccc(Cl)cc1Cl)C(Cl)(Cl)Cl)c1cccc([N+](=O)[O-])c1 (stereo not given) | . | . | -7.2 | . | .
COCCNC(=O)c1ccc2c(c1)ncn2-c1cccc(C)c1 | . | . | . | . | .
O=C(/C=C/c1ccc(Cl)cc1)c1cccnc1 | . | . | . | . | .
Cc1ccc(N(CC(=O)NCCc2ccc(F)cc2)S(=O)(=O)c2ccc(Cl)c([N+](=O)[O-])c2)c(C)c1 | . | . | . | . | .
CCOc1cc(CNC2CCCC2)c(Cl)cc1OCC(=O)Nc1ccccc1 | . | . | -7.2 | . | .
Cc1cccc(-n2ncc3c(NCc4ccccc4)ncnc32)c1 | . | . | . | . | .
COc1cc2ccccc2cc1C(=O)Nc1ccccc1N1CCCC1 | . | . | -7.3 | . | .
CC(NCC(=O)Nc1cc(S(=O)(=O)N2CCOCC2)ccc1Cl)c1ccc(Cl)cc1Cl (stereo not given) | . | . | . | . | -7.3
COc1ccc(/C(O)=C/C(=O)C(=O)NNC(=O)C(O)(c2ccccc2)c2ccccc2)cc1 | . | . | . | . | -4.8
O=C1C2CC=C(Cl)CC2C(=O)N1CCN1CCOCC1 (stereo not given) | . | . | . | . | .
CC1(C)CC2CC(C)(CN2S(=O)(=O)c2ccc(C(=O)Nc3cc(S(=O)(=O)N4CCOCC4)ccc3Cl)cc2)C1 (stereo not given) | . | . | -7.2 | . | .
COCCNC(=S)NNc1ccccc1[N+](=O)[O-] | . | . | . | . | -5.12
CNC(=O)CSc1cn(CC(=O)N(C(C)C)C(C)C)c2ccccc12 | . | . | . | . | .
Cn1cc([N+](=O)[O-])c(C(=O)NNC(=O)c2ccc([N+](=O)[O-])cc2)n1 | . | . | . | . | -5.4
CC(C)N1CCc2c(sc(NC(=O)c3ccc4ccccc4c3)c2C(N)=O)C1 | . | . | . | . | .
O=C(c1nn(Cc2ccccc2)c(=O)c2ccccc12)N1CCN(c2ccccn2)CC1 | . | . | . | . | .
Clc1ccccc1CN(Cc1ccccc1)C(c1cccs1)c1nnnn1C1CCCC1 (stereo not given) | . | . | . | . | -5.7
Cn1cnc(S(=O)(=O)NC2CCN(Cc3ccccc3)CC2)c1 | . | . | . | . | .
C[C@H](NC(=O)[C@@H]1Cc2ccccc2CN1C(=O)OC(C)(C)C)C(=O)NCc1ccco1 | . | . | . | . | .
OC(CNC1CCCCC1)COCCOc1ccc(Br)cc1 (stereo not given) | . | . | . | . | -9.2
COc1cccc([C@@H]2CC=C(C(=O)O)[C@H](c3ccccc3F)N2S(=O)(=O)c2ccc(C)cc2)c1 | . | 8.3 | / | / | .
COc1ccc(NC2=C(NCCO)C(=O)c3ccccc3C2=O)cc1 | . | . | . | . | .
CC1(C)C(=O)OC(C(=O)c2ccccc2)C2(CCCCC2)C1=O (stereo not given) | . | . | . | . | .
Cn1c(/C(C#N)=C(\O)c2cccc(F)c2)nc2ccccc21 | . | . | . | . | -5.4
SMILES | MrgX1 agonist | MrgX1 PAM | RGS4 act | RGS4 inh | MrgX1 antag
O=C(Cn1nnc2ccccc21)OCC(=O)c1ccccc1 | . | . | . | . | -6.1
COc1ccc(CCN2CCCn3c2nc2c3c(=O)n(C)c(=O)n2C)cc1OC | / | / | . | . | /
N#Cc1nc(COc2ccc(Cl)cc2)oc1N1CCN(Cc2ccccc2)CC1 | . | . | -7.01 | . | .
CCOc1ccc2nc(Cl)c(C3CC(c4ccccc4)=NN3C(=O)c3ccco3)cc2c1 (stereo not given) | . | . | . | . | .
COc1ccc(NC(=O)NC2(C(=O)N3CCN(C)CC3)CCCCC2)cc1 | . | . | . | . | .
CCCCC(=O)N/N=C(/C)C1=C(C)C(C)(C)OC1=O | . | . | . | . | .
Cc1c(NC(=O)c2ccc(-c3cccc([N+](=O)[O-])c3)o2)c(=O)n(-c2ccccc2)n1C | . | . | . | . | .
COc1ccc(-n2c(-c3ccc(Cl)cc3)c[n+]3c2CCc2ccccc2-3)cc1 | . | . | . | . | .
O=C(N/N=C/c1cc(Cl)cc([N+](=O)[O-])c1O)c1ccccc1NS(=O)(=O)c1cccs1 | . | . | . | . | .
O=C(/C=C/c1cccs1)N1CCC2(CC1)Oc1ccc(F)cc1C(=O)C21CC(c2ccc(Cl)cc2)=NO1 (stereo not given) | . | . | . | . | -4.5
CNC(=O)COC(=O)/C=C/c1cccs1 | . | 6.5 | . | . | .
Cc1ccc(NC(=O)CN(C)S(=O)(=O)c2cccc3nsnc23)cc1C | . | . | . | . | .
CCn1nc(C)c(/C=N/NC(=O)c2ccc3c(c2)c(C)c(C)n3Cc2ccccc2)c1C | . | . | -8.3 | . | .
CC(C)(O)P(=O)(O)CCc1ccccc1 | . | . | . | . | .
CC1=C(SCCC#N)S/C(=C2\SC(C)=C(SCCC#N)S2)S1 | . | . | . | . | -5.2
COc1cc(C(C(=O)NC2CCCCC2)N(CCN2CCOCC2)C(=O)C2COc3ccccc3O2)cc(OC)c1OC (stereo not given) | . | . | . | . | .
Cn1cc(C(=O)Nc2ccc(C#N)cc2)c2ccccc2c1=O | . | . | . | . | .
CN(C)c1ccc2nc3c(=O)[nH]c(=O)nc-3n(CC(O)C(O)C(O)CO)c2c1 (stereo not given) | . | . | -7.94 | . | .
COc1c(O)c(=O)n2c3ccccc3c3ccnc1c32 | . | 37.4 | . | . | .
Cc1c(C)n2c(SCC(=O)Nc3cccc4ccccc34)nnc2[nH]c1=O | . | . | . | . | .
Cc1onc(-c2c(Cl)cccc2Cl)c1C(=O)NN1CCCCCC1 | . | . | -8.4 | . | .
COC(=O)c1sc(NC(=O)c2cc(C)on2)nc1C | . | . | . | . | .
CC(Oc1ccc(-c2ccccc2)c(F)c1)c1ccn(S(=O)(=O)c2ccc(Br)cc2)n1 (stereo not given) | . | . | . | . | -5.7
COc1ccc(S(=O)(=O)Nc2ccccc2C(=O)NCc2cccnc2)cc1 | . | . | . | . | .
CC(=O)OCCn1c2nc(=O)[nH]c(=O)c-2nc2cc(C)c(C)cc21 | . | . | -7.7 | . | .
Cc1nn(-c2ccccc2)c(-c2ccccc2[N+](=O)[O-])c1C(=O)O | . | . | . | . | .
N#C/C(=C\c1ccc(N2CCOCC2)o1)C(=O)Nc1ccc(O)cc1 | . | . | . | . | .

Screens from PubChem BioAssay.
